What is called MIC is the lowest concentration that inhibits growth of the organism.

≈ marks a conversion by molar mass, not a printed value. Where only a bound is given, the exact number is not on record here.

The subject of experiment [1] is Citrobacter freundii. In words: In vitro minimum inhibitory concentration for Citrobacter freundii (ATCC-8090) by agar dilution method. The class given is functional. Conditions: Citrobacter freundii; read-out: MIC. In short, it runs like this: (§1)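 Two-fold serial dilutions of each compound dispersed in Mueller-Hinton agar; plates spot-inoculated with 2 μL of standard test strain at 10^7 CFU/mL, incubated 37 °C for 20 h; MIC read as lowest concentration inhibiting growth.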
On the technique in general: In agar dilution, organisms are placed on agar that contains the substance at set levels.

The test system of experiment [2] is Enterobacter cloacae. As to the kind of experiment: In vitro minimum inhibitory concentration for Enterobacter cloacae (ATCC-27508) by agar dilution method. Conditions: Enterobacter cloacae; read-out: MIC. Format: functional. The method in brief: as §1
Experiment [3] relates to Klebsiella aerogenes. As to the kind of experiment: In vitro minimum inhibitory concentration for Enterobacter aerogenes (ATCC-29751) by agar dilution method. Format: functional. Conditions: Klebsiella aerogenes; read-out: MIC. In short, it runs like this:
as §1

For experiment [4], the system named is Klebsiella pneumoniae. In words: In vitro minimum inhibitory concentration for Klebsiella pneumoniae (ATCC-10031) by agar dilution method. The class given is functional. Conditions: Klebsiella pneumoniae; read-out: MIC.
Experiment [5] concerns Pseudomonas aeruginosa. In words: In vitro minimum inhibitory concentration for Pseudomonas aeruginosa (ATCC-27853) by agar dilution method. Format: functional. As to conditions: Pseudomonas aeruginosa; read-out: MIC. The method in brief:
as §1

Experiment [6] deals with Proteus vulgaris. As to the kind of experiment: In vitro minimum inhibitory concentration for Proteus vulgaris (ATCC-6059) by agar dilution method. Conditions: Proteus vulgaris; read-out: MIC. Format: functional. The method in brief:
as §1

In experiment [7] the test system is Salmonella typhimurium. In words: In vitro minimum inhibitory concentration for Salmonella Typhimurium (ATCC-14028) by agar dilution method. Conditions: Salmonella enterica; read-out: MIC. The class given is functional, Salmonella enterica subsp. enterica serovar Typhimurium. The method in brief: as §1
Experiment [8] relates to Serratia marcescens. As to the kind of experiment: In vitro minimum inhibitory concentration for Serratia marcescens (ATCC-27117) by agar dilution method. As to conditions: Serratia marcescens; read-out: MIC. The class given is functional. The method in brief:
as §1

For experiment [9], the system named is Staphylococcus epidermidis. In words: In vitro minimum inhibitory concentration for Staphylococcus epidermidis (ATCC-12228) by agar dilution method. The class given is functional. Conditions: Staphylococcus epidermidis; read-out: MIC. The method in brief: as §1
In experiment [10] the test system is Staphylococcus aureus. As to the kind of experiment: In vitro minimum inhibitory concentration for Staphylococcus aureus (ATCC 6538p) by agar dilution method. As to conditions: Staphylococcus aureus, ATCC 6538p; read-out: MIC. The class given is functional. In short, it runs like this:
as §1

Experiment [11] relates to Escherichia coli. In words: In vitro minimum inhibitory concentration for Escherichia coli (ATCC-10536) by agar dilution method. Format: functional. As to conditions: Escherichia coli; read-out: MIC. The method in brief: as §1
The test system of experiment [12] is Pseudomonas aeruginosa. In words: In vitro minimum inhibitory concentration for Pseudomonas aeruginosa (ATCC 10145) by agar dilution method. The class given is functional. In short, it runs like this: as §1

For the molecule `CC(C)(O/N=C(\C(=O)NC1C(=O)N2C(C(=O)O)=C(CSc3nc(N)cc(N)n3)CSC12)c1cnc(N)s1)C(=O)O` (centres undefined), the MIC in experiment [1] was found to be 1 µg/mL (≈ 1.64 µM); in experiment [2], 0.25 µg/mL (≈ 0.41 µM); in [3] it was 2 µg/mL (≈ 3.28 µM); in experiment [4] it was 0.25 µg/mL (≈ 0.41 µM); in experiment [5], 2 µg/mL (≈ 3.28 µM); in [6], 0.031 µg/mL (≈ 0.0508 µM). In addition, the MIC in experiment [7] was 0.5 µg/mL (≈ 0.82 µM); in experiment [8] it was 0.5 µg/mL (≈ 0.82 µM); in experiment [9] it was 8 µg/mL (≈ 13.1 µM); in experiment [10], 32 µg/mL (≈ 52.5 µM); in experiment [11] it was 0.25 µg/mL (≈ 0.41 µM); in [12], 4 µg/mL (≈ 6.56 µM).

For the molecule `CC(C)(O/N=C(\C(=O)NC1C(=O)N2C(C(=O)O)=C(CSc3nc(O)cc(O)n3)CSC12)c1cnc(N)s1)C(=O)O` (centres undefined), the MIC was determined as 8 µg/mL (≈ 13.1 µM) in [1]; 1 µg/mL (≈ 1.63 µM) in experiment [2]; 32 µg/mL (≈ 52.3 µM) in [3]; 2 µg/mL (≈ 3.27 µM) in [4]; 32 µg/mL (≈ 52.3 µM) in [5]; 0.25 µg/mL (≈ 0.409 µM) in experiment [6]. Besides, the MIC was 8 µg/mL (≈ 13.1 µM) in experiment [7]; 4 µg/mL (≈ 6.54 µM) in experiment [8]; over 128 µg/mL in experiment [9]; over 128 µg/mL in [10]; 4 µg/mL (≈ 6.54 µM) in [11]; 32 µg/mL (≈ 52.3 µM) in [12].

As to `CC[n+]1c(N)cc(N)nc1SCC1=C(C(=O)[O-])N2C(=O)C(NC(=O)/C(=N\OC(C)(C)C(=O)O)c3cnc(N)s3)C2SC1` (centres undefined), the MIC is 0.13 µg/mL (≈ 0.204 µM) in [1]; 0.03 µg/mL (≈ 0.047 µM) in [2]; 2 µg/mL (≈ 3.14 µM) in experiment [3]; 0.06 µg/mL (≈ 0.0941 µM) in experiment [4]; 1 µg/mL (≈ 1.57 µM) in experiment [5]; 0.03 µg/mL (≈ 0.047 µM) in [6]. Also, the MIC in experiment [7] was 0.25 µg/mL (≈ 0.392 µM); in experiment [8] it was 0.13 µg/mL (≈ 0.204 µM); in experiment [9], 1 µg/mL (≈ 1.57 µM); in [10], 2 µg/mL (≈ 3.14 µM); in experiment [11] it was 0.06 µg/mL (≈ 0.0941 µM); in experiment [12], 2 µg/mL (≈ 3.14 µM).

In the case of `CCCC[n+]1c(N)cc(N)nc1SCC1=C(C(=O)[O-])N2C(=O)C(NC(=O)/C(=N\OC(C)(C)C(=O)O)c3cnc(N)s3)C2SC1` (centres undefined), the MIC in experiment [1] was found to be 0.13 µg/mL (≈ 0.195 µM); in experiment [2], 0.03 µg/mL (≈ 0.0451 µM); in [3], 1 µg/mL (≈ 1.5 µM); in experiment [4], 0.06 µg/mL (≈ 0.0901 µM); in [5] it was 4 µg/mL (≈ 6.01 µM); in experiment [6], 0.25 µg/mL (≈ 0.375 µM). Moreover, the MIC turned out to be 0.5 µg/mL (≈ 0.751 µM) in [7]; 0.5 µg/mL (≈ 0.751 µM) in [8]; 1 µg/mL (≈ 1.5 µM) in experiment [9]; 2 µg/mL (≈ 3 µM) in experiment [10]; 0.13 µg/mL (≈ 0.195 µM) in experiment [11]; 4 µg/mL (≈ 6.01 µM) in [12].

With `CN[n+]1c(N)cc(N)nc1SCC1=C(C(=O)[O-])N2C(=O)C(NC(=O)/C(=N\OC(C)(C)C(=O)O)c3cnc(N)s3)C2SC1` (centres undefined), the MIC in experiment [1] was determined as 0.5 µg/mL (≈ 0.783 µM); in [2], 0.13 µg/mL (≈ 0.204 µM); in experiment [3] it was 16 µg/mL (≈ 25.1 µM); in experiment [4], 0.25 µg/mL (≈ 0.391 µM); in experiment [5], 8 µg/mL (≈ 12.5 µM); in experiment [6], 0.03 µg/mL (≈ 0.047 µM). Besides, the MIC in experiment [7] is 1 µg/mL (≈ 1.57 µM); in experiment [8], 1 µg/mL (≈ 1.57 µM); in experiment [9], 16 µg/mL (≈ 25.1 µM); in experiment [10], 32 µg/mL (≈ 50.1 µM); in experiment [11] it was 0.5 µg/mL (≈ 0.783 µM); in [12], 8 µg/mL (≈ 12.5 µM).

On to `CC(C)(O/N=C(\C(=O)NC1C(=O)N2C(C(=O)[O-])=C(CSc3nc(N)c4c([n+]3N)CCCC4)CSC12)c1cnc(N)s1)C(=O)O` (centres undefined), for which the MIC came to 0.06 µg/mL (≈ 0.0904 µM) in experiment [1]; 0.02 µg/mL (≈ 0.0301 µM) in experiment [2]; 0.5 µg/mL (≈ 0.753 µM) in experiment [3]; 0.06 µg/mL (≈ 0.0904 µM) in experiment [4]; 2 µg/mL (≈ 3.01 µM) in experiment [5]; 0.06 µg/mL (≈ 0.0904 µM) in [6]. For the same molecule, the MIC in experiment [7] is 0.13 µg/mL (≈ 0.196 µM); in experiment [8], 0.25 µg/mL (≈ 0.377 µM); in [9] it was 2 µg/mL (≈ 3.01 µM); in experiment [10], 4 µg/mL (≈ 6.03 µM); in experiment [11], 0.06 µg/mL (≈ 0.0904 µM); in experiment [12] it was 4 µg/mL (≈ 6.03 µM).

Turning to `CC(C)(O/N=C(\C(=O)NC1C(=O)N2C(C(=O)[O-])=C(CSc3nc(N)cc[n+]3N)CSC12)c1cnc(N)s1)C(=O)O` (centres undefined), the MIC came to 0.03 µg/mL (≈ 0.0492 µM) in [1]; 0.02 µg/mL (≈ 0.0328 µM) in experiment [2]; 0.5 µg/mL (≈ 0.82 µM) in [3]; 0.03 µg/mL (≈ 0.0492 µM) in experiment [4]; 1 µg/mL (≈ 1.64 µM) in [5]; 0.03 µg/mL (≈ 0.0492 µM) in [6]. In addition, the MIC in [7] came out at 0.13 µg/mL (≈ 0.213 µM); in experiment [8], 0.13 µg/mL (≈ 0.213 µM); in [9], 2 µg/mL (≈ 3.28 µM); in experiment [10], 8 µg/mL (≈ 13.1 µM); in [11] it was 0.06 µg/mL (≈ 0.0984 µM); in experiment [12], 2 µg/mL (≈ 3.28 µM).
